Source: publication PMC7246176 (Nature chemical biology, 2020)
Read-outs that look alike come from different tables or passages of the source. Each block holds one compound with its values, some of them ahead of it.

Columns and labels:
PANFR0172_T2 = experiment: Patient-derived pancreatic organoid viability, PANFR0172_T2; format: cell-based, human; details: read-out: PANFR0172_T2 3D organoid culture IC50
Procedure, shortened: (§1)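 Patient-derived PDAC organoids were dissociated to single cells and plated at 1000 viable cells/well in complete organoid medium with 10% Matrigel, in ultra-low-attachment 384-well plates. After 24 h, compound was added by digital dispenser, then 7 days incubation. Read-out was CellTiter-Glo 3D luminescence after 1 h shaking at room temperature, normalized to DMSO wells for each culture.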

LRRK2 = LRRK2 (Homo sapiens, UniProt Q5S007); experiment: LRRK2 ADAPTA kinase assay; format: biochemical; details: Table 1
LRRK2, sequence (Q5S007 whole entry): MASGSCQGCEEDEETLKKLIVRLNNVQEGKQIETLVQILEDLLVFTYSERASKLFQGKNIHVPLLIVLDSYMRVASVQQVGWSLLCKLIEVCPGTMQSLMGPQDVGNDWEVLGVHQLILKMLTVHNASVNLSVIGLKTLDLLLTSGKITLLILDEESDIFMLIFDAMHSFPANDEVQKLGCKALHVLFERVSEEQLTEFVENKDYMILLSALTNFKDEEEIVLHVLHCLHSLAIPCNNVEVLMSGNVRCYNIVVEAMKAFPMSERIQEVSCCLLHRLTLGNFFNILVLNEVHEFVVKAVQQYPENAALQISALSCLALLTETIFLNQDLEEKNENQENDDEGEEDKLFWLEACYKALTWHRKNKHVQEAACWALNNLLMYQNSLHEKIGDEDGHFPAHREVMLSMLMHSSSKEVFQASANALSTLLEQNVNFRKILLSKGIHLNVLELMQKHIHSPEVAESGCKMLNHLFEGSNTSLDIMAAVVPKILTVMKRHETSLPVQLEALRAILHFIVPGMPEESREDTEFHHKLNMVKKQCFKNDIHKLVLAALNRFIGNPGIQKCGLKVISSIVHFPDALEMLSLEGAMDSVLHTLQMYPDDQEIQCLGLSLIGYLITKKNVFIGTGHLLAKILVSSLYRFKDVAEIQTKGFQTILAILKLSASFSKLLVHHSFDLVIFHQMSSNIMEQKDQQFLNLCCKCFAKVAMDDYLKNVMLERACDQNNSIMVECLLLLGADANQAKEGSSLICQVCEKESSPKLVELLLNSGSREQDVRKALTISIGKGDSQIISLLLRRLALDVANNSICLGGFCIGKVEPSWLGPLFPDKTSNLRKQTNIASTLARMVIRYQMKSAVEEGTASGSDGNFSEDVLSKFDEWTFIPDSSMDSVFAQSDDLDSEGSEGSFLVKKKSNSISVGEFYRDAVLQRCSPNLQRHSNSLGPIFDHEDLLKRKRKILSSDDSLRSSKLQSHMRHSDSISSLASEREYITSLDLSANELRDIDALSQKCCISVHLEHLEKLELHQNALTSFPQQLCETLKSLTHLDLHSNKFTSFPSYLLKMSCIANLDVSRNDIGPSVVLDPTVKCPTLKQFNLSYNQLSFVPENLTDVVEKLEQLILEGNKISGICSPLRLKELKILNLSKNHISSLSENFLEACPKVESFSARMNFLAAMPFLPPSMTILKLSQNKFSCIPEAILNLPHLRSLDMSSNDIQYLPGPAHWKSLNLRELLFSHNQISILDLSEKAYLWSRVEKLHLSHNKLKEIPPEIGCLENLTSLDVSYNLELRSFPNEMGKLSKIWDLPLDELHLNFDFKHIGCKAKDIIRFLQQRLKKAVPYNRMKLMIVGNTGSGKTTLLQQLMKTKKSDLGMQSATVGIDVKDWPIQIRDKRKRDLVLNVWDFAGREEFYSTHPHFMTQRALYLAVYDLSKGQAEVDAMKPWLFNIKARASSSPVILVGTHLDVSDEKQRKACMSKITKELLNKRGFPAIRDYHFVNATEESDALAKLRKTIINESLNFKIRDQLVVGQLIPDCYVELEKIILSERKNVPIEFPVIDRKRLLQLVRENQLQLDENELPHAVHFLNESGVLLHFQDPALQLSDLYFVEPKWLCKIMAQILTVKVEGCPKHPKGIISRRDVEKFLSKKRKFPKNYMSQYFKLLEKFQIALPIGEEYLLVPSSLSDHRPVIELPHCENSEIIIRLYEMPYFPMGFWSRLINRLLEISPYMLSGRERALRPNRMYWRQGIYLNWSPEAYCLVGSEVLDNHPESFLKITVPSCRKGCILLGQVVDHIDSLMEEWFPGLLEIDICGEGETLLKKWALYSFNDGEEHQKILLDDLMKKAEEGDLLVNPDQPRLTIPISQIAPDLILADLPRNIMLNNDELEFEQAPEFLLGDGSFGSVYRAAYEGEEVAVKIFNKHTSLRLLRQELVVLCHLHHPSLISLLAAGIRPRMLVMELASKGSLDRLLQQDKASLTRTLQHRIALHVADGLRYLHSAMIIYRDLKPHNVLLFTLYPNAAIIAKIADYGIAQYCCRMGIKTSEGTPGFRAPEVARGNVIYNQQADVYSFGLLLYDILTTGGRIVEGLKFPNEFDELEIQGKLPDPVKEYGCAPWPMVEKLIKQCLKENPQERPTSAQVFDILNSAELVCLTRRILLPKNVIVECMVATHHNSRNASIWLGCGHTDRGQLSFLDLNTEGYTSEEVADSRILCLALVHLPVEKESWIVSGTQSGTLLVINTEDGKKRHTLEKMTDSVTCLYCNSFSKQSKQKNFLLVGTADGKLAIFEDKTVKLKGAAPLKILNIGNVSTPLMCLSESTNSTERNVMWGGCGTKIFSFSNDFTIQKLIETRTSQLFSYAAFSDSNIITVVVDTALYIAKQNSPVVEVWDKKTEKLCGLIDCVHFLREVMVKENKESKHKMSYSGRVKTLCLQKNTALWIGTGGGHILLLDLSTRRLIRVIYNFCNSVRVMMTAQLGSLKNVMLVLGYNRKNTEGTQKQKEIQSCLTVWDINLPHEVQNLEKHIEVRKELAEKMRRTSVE

PANFR0029_T2 = experiment: Patient-derived pancreatic organoid viability, PANFR0029_T2; format: cell-based, human; details: read-out: PANFR0029_T2 3D organoid culture IC50
Procedure, shortened: as §1

PATU-8902 cells [1] = experiment: Cell viability, ultra-low adherent 3D-spheroid culture, PATU-8902; format: cell-based, human; details: read-out: PATU-8902 cells 3D spheroid culture IC50
Procedure, shortened: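 PATU-8988T and PATU-8902 cells were plated at 100 cells/well in 50 μL media, either adherent (2D) or in ultra-low attachment spheroid plates (3D), overnight. Test compound was pin-transferred and cells were incubated 120 h. Viability was read by CellTiter-Glo luminescence after 15 min at room temperature. Data were normalized to DMSO-treated wells per cell line and fitted.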

DCLK2 [2] = target: T1, DCLK2 (Homo sapiens, UniProt Q8N568); experiment: DCLK2 KINOMEscan binding assay
T1 sequence (Q8N568 1-766): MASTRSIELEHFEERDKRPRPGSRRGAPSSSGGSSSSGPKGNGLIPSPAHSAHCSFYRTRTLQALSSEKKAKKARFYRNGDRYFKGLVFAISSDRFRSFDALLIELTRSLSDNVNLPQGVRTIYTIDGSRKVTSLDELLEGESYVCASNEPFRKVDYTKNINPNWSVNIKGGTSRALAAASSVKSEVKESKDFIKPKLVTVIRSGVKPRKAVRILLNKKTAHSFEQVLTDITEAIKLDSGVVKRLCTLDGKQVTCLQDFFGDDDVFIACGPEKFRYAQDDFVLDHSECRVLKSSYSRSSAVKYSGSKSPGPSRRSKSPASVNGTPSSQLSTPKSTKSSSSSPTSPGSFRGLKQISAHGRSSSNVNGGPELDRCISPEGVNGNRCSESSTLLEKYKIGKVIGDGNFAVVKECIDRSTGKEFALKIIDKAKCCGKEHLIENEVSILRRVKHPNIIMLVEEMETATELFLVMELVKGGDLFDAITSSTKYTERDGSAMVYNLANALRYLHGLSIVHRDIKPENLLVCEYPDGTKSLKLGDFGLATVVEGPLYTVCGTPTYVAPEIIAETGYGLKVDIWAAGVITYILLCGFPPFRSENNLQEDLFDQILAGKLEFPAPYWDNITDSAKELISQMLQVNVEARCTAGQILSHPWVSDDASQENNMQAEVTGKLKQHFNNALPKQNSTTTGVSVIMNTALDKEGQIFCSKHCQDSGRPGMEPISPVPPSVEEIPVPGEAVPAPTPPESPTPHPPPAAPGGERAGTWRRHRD
Procedure, shortened: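 KINOMEscan competition binding run by a contract lab. Test compound in 12-point dose response, top concentration 10 μM. Values are the mean of n = 2 biologically independent samples.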

PANFR0172_T3 = experiment: Patient-derived pancreatic organoid viability, PANFR0172_T3; format: cell-based, human; details: read-out: PANFR0172_T3 3D organoid culture IC50
Procedure, shortened: as §1

PATU-8902 cells [3] = experiment: Cell viability, 2D-adherent monolayer culture, PATU-8902; format: cell-based, human; details: read-out: PATU-8902 cells 2D monolayer culture IC50
Procedure, shortened: (§2)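 PATU-8902 or PATU-8988T cells were plated at 100 cells/well and left overnight to adhere (2D plates) or to form spheroids (ultra-low-attachment 3D spheroid plates). Compound was pin-transferred, then 120 h incubation. Viability by CellTiter-Glo luminescence after 15 min at room temperature, normalized to DMSO-treated wells for each cell line.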

DCLK1 [4] = target: T2, DCLK1 (Homo sapiens, UniProt O15075); experiment: 33P-ATP DCLK1 kinase assay; format: biochemical; details: ATP 50 μM (Km)
T2 sequence (O15075 1-740): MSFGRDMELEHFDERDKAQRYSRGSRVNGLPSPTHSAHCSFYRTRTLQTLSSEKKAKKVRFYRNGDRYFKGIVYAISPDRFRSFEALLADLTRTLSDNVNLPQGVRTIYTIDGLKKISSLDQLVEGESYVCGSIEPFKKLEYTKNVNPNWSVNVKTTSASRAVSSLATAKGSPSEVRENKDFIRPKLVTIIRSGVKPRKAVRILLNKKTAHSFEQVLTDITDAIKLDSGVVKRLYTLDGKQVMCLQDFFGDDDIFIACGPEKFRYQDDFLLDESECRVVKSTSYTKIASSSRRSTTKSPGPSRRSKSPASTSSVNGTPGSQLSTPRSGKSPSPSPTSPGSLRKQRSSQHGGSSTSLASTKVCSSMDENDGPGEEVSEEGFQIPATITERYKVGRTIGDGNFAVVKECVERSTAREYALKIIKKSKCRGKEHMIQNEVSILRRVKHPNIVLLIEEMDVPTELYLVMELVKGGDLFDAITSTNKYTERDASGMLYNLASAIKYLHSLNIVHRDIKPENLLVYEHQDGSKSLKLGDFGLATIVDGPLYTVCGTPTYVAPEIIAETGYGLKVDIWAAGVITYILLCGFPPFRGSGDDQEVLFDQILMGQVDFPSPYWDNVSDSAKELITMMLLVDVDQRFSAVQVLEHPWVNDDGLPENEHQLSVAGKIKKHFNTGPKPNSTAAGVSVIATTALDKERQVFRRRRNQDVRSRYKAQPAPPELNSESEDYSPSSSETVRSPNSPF

PATU-8988T cells = experiment: Cell viability, ultra-low adherent 3D-spheroid culture, PATU-8988T; format: cell-based, human; details: 120 h, read-out: PATU-8988T cells 3D spheroid culture IC50
Procedure, shortened: as §2

DCLK1 [5] = target: T2, DCLK1; experiment: DCLK1 KINOMEscan binding assay
PANFR0172_T4 = experiment: Patient-derived pancreatic organoid viability, PANFR0172_T4; format: cell-based, human; details: read-out: PANFR0172_T4 3D organoid culture IC50
Procedure, shortened: as §1

DCLK2 [6] = target: T1, DCLK2; experiment: 33P-ATP DCLK2 kinase assay; format: biochemical
Procedure, shortened: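 Radiometric 33P-ATP assay run by a contract lab. […] Test compound in 12-point dose response, top concentration 10 μM. Values are the mean of n = 3 biologically independent samples.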

[7] = viability, 7 d, P.R. = partial response

Compound: COc1cc(N2CCN(C)CC2)ccc1Nc1ncc2c(n1)N(C)c1ccccc1C(=O)N2CC(F)(F)F [DCLK1-IN-1]
IC50 (PANFR0172_T2; Homo sapiens, 168 h): 877 nM
IC50 (LRRK2; LRRK2 kinase assay IC50, ADAPTA): 6.97 µM
IC50 (PANFR0029_T2; Homo sapiens, 168 h): > 20 µM
IC50 (PATU-8902 cells [1]; Homo sapiens, PaTu 8902, 120 h): > 20 µM
IC50 (DCLK2 [2]): 31 nM
IC50 (PANFR0172_T3; Homo sapiens, 168 h): 2120 nM
IC50 (PATU-8902 cells [3]; Homo sapiens, PaTu 8902, 120 h): > 20 µM
IC50 (DCLK1 [4]; DCLK1 kinase assay IC50, 33P-ATP): 0.0572 µM
IC50 (PATU-8988T cells; Homo sapiens, PaTu 8988t): > 20 µM
IC50 (DCLK1 [5]): 9.5 nM
IC50 (PANFR0172_T4; Homo sapiens, 168 h): > 20 µM
IC50 (DCLK2 [6]): 103 nM

IC50 (LRRK2; read-out: LRRK2 kinase assay IC50, ADAPTA): 0.036 µM
IC50 (DCLK2 [2]; read-out: DCLK2 binding assay IC50, KINOMEscan): 3600 nM
IC50 (DCLK1 [4]; read-out: DCLK1 kinase assay IC50, 33P-ATP): 0.104 µM
IC50 (DCLK1 [5]; read-out: DCLK1 binding assay IC50, KINOMEscan): 1400 nM
IC50 (DCLK2 [6]; read-out: DCLK2 kinase assay IC50, 33P-ATP, ATP 100 μM (Km)): 385 nM
Compound: CCOc1cc(N2CCC(O)CC2)ccc1Nc1ncc2c(n1)N(C)c1ccccc1C(=O)N2C [XMD8-92]
IC50 (PANFR0172_T2; [7]): > 20000 nM
IC50 (PANFR0029_T2; viability, 7 d, DCLK1-negative organoids): 7.03 µM
IC50 (PATU-8902 cells [1]; cell viability, 120 h, P.R. = partial response): > 20 µM
IC50 (PANFR0172_T3; [7]): > 20000 nM
IC50 (PATU-8902 cells [3]; cell viability, 120 h): > 20 µM
IC50 (PATU-8988T cells; cell viability): 6.06 µM
IC50 (PANFR0172_T4; [7]): > 20 µM
